# Results reported in paper PMC3987869 (Journal of medicinal chemistry, 2013).
# “Also recorded” adds a separate entry of the source. Where two headings read alike, the source gives them in different places.
# Legend:
# [1] = test system: mouse brain membrane SH enzymes; format: biochemical; settings: FP-Rh; for Off-targets (1 μM): 1 μM compound; for Off-targets (10 μM): 10 μM compound
# In short: (§1)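 Mouse brain membrane fraction was prepared by Dounce homogenisation in PBS pH 7.5, a 1,400 × g spin, then a 100,000 × g pellet (45 min). Membranes at 1 mg/mL were preincubated with test compound for 30 min at 37 °C, then labelled with FP-rhodamine (1 μM final, 30 min, 37 °C). Samples were quenched in SDS-PAGE loading buffer, run on 10% SDS-PAGE and scanned for in-gel fluorescence.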
# [2] = molecular target: T1, mouse brain membrane SH enzymes (Mus musculus, UniProt O08914); format: biochemical; settings: competitive ABPP, FP-Rh
# T1 sequence (O08914 1-579): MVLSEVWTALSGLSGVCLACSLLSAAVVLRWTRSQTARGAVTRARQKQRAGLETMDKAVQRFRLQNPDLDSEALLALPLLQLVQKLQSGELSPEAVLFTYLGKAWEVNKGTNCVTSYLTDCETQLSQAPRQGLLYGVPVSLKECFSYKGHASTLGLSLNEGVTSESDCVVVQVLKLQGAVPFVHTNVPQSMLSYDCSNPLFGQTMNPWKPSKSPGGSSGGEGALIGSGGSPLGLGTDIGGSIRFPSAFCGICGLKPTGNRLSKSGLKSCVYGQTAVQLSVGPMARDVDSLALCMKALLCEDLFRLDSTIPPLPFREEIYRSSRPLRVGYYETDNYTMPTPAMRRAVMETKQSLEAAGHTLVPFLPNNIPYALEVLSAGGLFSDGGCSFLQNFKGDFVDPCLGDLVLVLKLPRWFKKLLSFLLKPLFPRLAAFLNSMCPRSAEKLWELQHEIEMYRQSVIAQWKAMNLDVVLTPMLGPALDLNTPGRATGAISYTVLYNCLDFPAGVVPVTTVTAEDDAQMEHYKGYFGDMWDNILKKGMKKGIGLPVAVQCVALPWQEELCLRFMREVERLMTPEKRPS
# In short: as §1
# [3] = molecular target: T2, Neuro2A membrane proteome (Mus musculus, UniProt Q8R2Y0); assay: click chemistry-ABPP of Neuro2A cells treated in situ with compound 2; format: cell-based; settings: Neuro2A cells 1 hr, click with azide-Rh
# T2 sequence (Q8R2Y0 1-336): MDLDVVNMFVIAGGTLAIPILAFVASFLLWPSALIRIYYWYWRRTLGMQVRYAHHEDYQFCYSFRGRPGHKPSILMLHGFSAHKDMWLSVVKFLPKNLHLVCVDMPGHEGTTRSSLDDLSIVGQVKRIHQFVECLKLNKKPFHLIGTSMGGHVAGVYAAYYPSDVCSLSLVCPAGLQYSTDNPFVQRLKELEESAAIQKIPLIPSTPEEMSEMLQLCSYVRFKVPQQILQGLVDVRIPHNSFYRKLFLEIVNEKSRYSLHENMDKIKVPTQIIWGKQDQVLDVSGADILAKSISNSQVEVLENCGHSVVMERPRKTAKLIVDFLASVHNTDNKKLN
# [4] = test system: Neuro2A membrane proteome; assay: as above; format: cell-based, mouse; settings: Neuro2A cells 1 hr, click with azide-Rh
# endogenous ABHD6 = molecular target: T3, endogenous ABHD6 (Mus musculus, UniProt Q8R2Y0); assay: gel-based competitive ABPP; format: biochemical; settings: versus compound 1
# T3 sequence (Q8R2Y0 1-336): T2 sequence (Q8R2Y0 1-336)
# ABHD6 [5] = molecular target: T4, ABHD6 (Mus musculus, UniProt Q8R2Y0); assay: in situ ABHD6 inhibition in Neuro2A cells, gel-based competitive ABPP; format: cell-based; settings: for potency and selectivity in cells: abstract statement; for fold more potent in situ compared to compound 1: versus compound 1
# T4 sequence (Q8R2Y0 1-336): T2 sequence (Q8R2Y0 1-336)
# [6] = test system: other SHs detected in Neuro2A cells; assay: ABPP-SILAC of Neuro2A cells treated in situ: other serine hydrolases; format: cell-based, mouse; settings: 3 nM, 4 hr
# In short: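 Neuro2A cells were grown 10 passages in light or heavy (13C/15N Arg and Lys) SILAC DMEM with 10% dialyzed FCS and 2 mM L-glutamine. Heavy cells received test compound and light cells DMSO (4 hr, 37 °C). Soluble and membrane proteomes (2.0 mg/mL) were labeled with 10 μM FP-biotin (2 hr, 25 °C), mixed 1:1, avidin-enriched, trypsin-digested on bead (12 hr, 37 °C) and analysed by LC-MS/MS. Heavy/light ratios were taken from ≥3 unique peptides per enzyme.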
# ABHD6 [7] = molecular target: T4, ABHD6; assay: in vivo ABHD6 inhibition in mouse liver, gel-based competitive ABPP; settings: 4 hr; for liver ABHD6 inhibition at 1 mg kg^-1: i.p., 1 mg kg^-1, HT-01 gels
# ABHD6 [8] = molecular target: T4, ABHD6; assay: in vivo ABHD6 inhibition in mouse brain, gel-based competitive ABPP; settings: for brain ABHD6 inhibition: 1 mg kg^-1 (20: all doses tested, 0.1-1 mg kg^-1)
# [9] = molecular target: T5, other brain and liver SHs (CES1, FAAH) (Mus musculus, UniProt O08914); format: in vivo; settings: for lowest oral dose with cross-reactivity with FAAH in the brain: oral gavage
# T5 sequence (O08914 1-579): T1 sequence (O08914 1-579)
# In short: (§2)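 Mice were dosed i.p. in 18:1:1 saline/ethanol/PEG40 (10 μL g-1) or by oral gavage in PEG300 (4 μL g-1). After 4 hr they were anaesthetised with isoflurane and killed by cervical dislocation. Brain and liver were Dounce-homogenised in PBS pH 7.5, and membrane fractions (100,000 × g pellet) were labelled with FP-rhodamine or HT-01 (1 μM, 30 min, 37 °C). Readout was SDS-PAGE with in-gel fluorescence.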
# [10] = test system: other brain and liver SHs (CES1, FAAH); format: in vivo; settings: mouse, i.p., 4 hr, FP-Rh gels
# In short: as §2
# ABHD6 [11] = molecular target: T4, ABHD6; settings: negligible cross-reactivity with FAAH; cited from earlier work
# [12] = Table 1, mouse brain membrane proteome
smiles,measurement,setting,value
O=C(N1CCCCC1c1ccccc1)n1cc(-c2ccc(-c3ccccc3CO)cc2)nn1 (centres unmarked) [Compound 8],Off-targets (1 μM),[1]; mouse brain SHs,none
same,Off-targets (10 μM),"[1]; Table 2, mouse brain SHs","FAAH, LYPLA1, LYPLA2"
O=C(c1ccc(-c2ccc(-c3cn(C(=O)N4CCCCC4Cc4ccccc4)nn3)cc2)cc1)N1CCCCC1 (centres unmarked) [Compound 5],Off-targets (10 μM),[1]; [12],none
COc1ccccc1-c1ccc(-c2cn(C(=O)N3CCCCC3c3ccccc3)nn2)cc1 (centres unmarked) [Compound 6],Off-targets (10 μM),[1]; [12],"FAAH, MGLL"
C#CCOCCCc1ccc(C2CCCCN2C(=O)n2cc(-c3ccc(-c4ccc(OC)cc4)cc3)nn2)cc1 (centres unmarked) [Compound 2],concentrations cross-reactive with FAAH in mouse brain proteome,[2],0.4 to 10 µM
same,lowest concentration at which the ∼35 kDa target (ABHD6) was detected,[3],10 nM
same,"concentrations with limited cross-reactivity (60 kDa protein, likely FAAH)",[4],80 to 600 nM
"O=C(N1CCCCC1c1ccccc1)n1cc(-c2ccc(-c3cccc(CO)c3)cc2)nn1 (centres unmarked) [Compound 9, (4-(3′-(Hydroxymethyl)-[1,1′-biphenyl]-4-yl)-1H-1,2,3-triazol-1-yl)(2-phenylpiperidin-1-yl)methanone]",fold more potent in vitro compared to compound 1,endogenous ABHD6,~10 fold
same,Off-targets (1 μM),[1]; mouse brain SHs,none
same,Off-targets (10 μM),"[1]; Table 2, mouse brain SHs","FAAH, LYPLA1, LYPLA2"
same,potency and selectivity in cells,ABHD6 [5],< 5 nM
same,fold more potent in situ compared to compound 1,ABHD6 [5],~5 fold
same,cross-reactivity against the ∼50 other SHs (ABPP-SILAC),[6],< 50%
same,liver ABHD6 inhibition at 1 mg kg^-1,ABHD6 [7],near-complete blockade; also recorded: near-complete inactivation
same,brain ABHD6 inhibition,"ABHD6 [8]; i.p., 4 hr",completely inactivated; also recorded: near-complete inactivation
same,lowest oral dose with cross-reactivity with FAAH in the brain,[9],10 mg/kg
same,inhibition of off-target carboxylesterase-1 (CES1) in vivo,[10],inhibited
"O=C(O)c1cccc(-c2ccc(-c3cn(C(=O)N4CCCCC4Cc4ccccc4)nn3)cc2)c1 (centres unmarked) [Compound 20, 4′-(1-(2-Benzylpiperidine-1-carbonyl)-1H-1,2,3-triazol-4-yl)-[1,1′-biphenyl]-3-carboxylic acid]",fold more potent in vitro compared to compound 1,endogenous ABHD6,~10 fold
same,Off-targets (1 μM),[1]; mouse brain SHs,none
same,Off-targets (10 μM),"[1]; Table 2, mouse brain SHs","FAAH, DAGLβ"
same,potency and selectivity in cells,ABHD6 [5],< 5 nM
same,fold more potent in situ compared to compound 1,ABHD6 [5],~5 fold
same,cross-reactivity against the ∼50 other SHs (ABPP-SILAC),[6],< 50%
same,liver ABHD6 inhibition at 1 mg kg^-1,ABHD6 [7],near-complete blockade; also recorded: near-complete inactivation
same,brain ABHD6 inhibition,"ABHD6 [8]; i.p., 4 hr",negligible inhibition
same,lowest oral dose with cross-reactivity with FAAH in the brain,[9],10 mg/kg
O=C(O)c1cccc(-c2ccc(-c3cn(C(=O)N4CCCCC4c4ccccc4)nn3)cc2)c1 (centres unmarked) [Compound 21],Off-targets (1 μM),[1]; mouse brain SHs,"APEH, LYPLA1, and LYPLA2"
same,Off-targets (10 μM),"[1]; Table 2, mouse brain SHs","FAAH, APEH, LYPLA1, LYPLA2"
"O=C(c1cccc(-c2ccc(-c3cn(C(=O)N4CCCCC4c4ccccc4)nn3)cc2)c1)N1CCCCC1 (centres unmarked) [Compound 11, (2-Phenylpiperidin-1-yl)(4-(3′-(piperidine-1-carbonyl)-[1,1′-biphenyl]-4-yl)-1H-1,2,3-triazol-1-yl)methanone]",fold more potent in vitro compared to compound 1,endogenous ABHD6,~10 fold
same,Off-targets (1 μM),[1]; mouse brain SHs,none
same,Off-targets (10 μM),"[1]; Table 2, mouse brain SHs","LYPLA1, LYPLA2"
same,fold more potent in situ compared to compound 1,ABHD6 [5],~5 fold
same,cross-reactivity against the ∼50 other SHs (ABPP-SILAC),[6],< 50%
same,doses giving near-complete blockade of ABHD6 in the liver (i.p.),ABHD6 [7],5 to 10 mg/kg
same,dose to completely block ABHD6 in the brain (i.p.),"ABHD6 [8]; i.p., 4 hr",~40 mg/kg
same,inhibition at 20 mg/kg,"ABHD6 [8]; ip, read-out: brain ABHD6 inhibition at 20 mg kg^-1",> 70%
same,dose producing complete blockade of brain ABHD6 (p.o.),"ABHD6 [8]; p.o., PEG300, 4 hr",40 mg/kg
same,cross-reactivity with FAAH in brain in vivo,"[9]; i.p., 1-40 mg kg^-1, 4 hr",negligible
COc1ccccc1-c1ccc(-c2cn(C(=O)N3CCCCC3Cc3ccccc3)nn2)cc1 (centres unmarked) [Compound 3],Off-targets (10 μM),[1]; [12],MGLL
O=C(N1CCCCC1c1ccccc1)n1cc(-c2ccc(-c3ccc(CO)cc3)cc2)nn1 (centres unmarked) [Compound 10],Off-targets (1 μM),[1]; mouse brain SHs,none
same,Off-targets (10 μM),"[1]; Table 2, mouse brain SHs","FAAH, LYPLA1, LYPLA2"
COc1ccc(-c2ccc(-c3cn(C(=O)N4CCCCC4c4ccccc4)nn3)cc2)cc1 (centres unmarked) [Compound 1],Off-targets (10 μM),[1]; [12],FAAH
same,concentration that completely inactivates ABHD6 in living cells,ABHD6 [11],25 nM
O=C(O)c1cccc(-c2ccc(-c3cn(C(=O)N4CCCCC4CCc4ccccc4)nn3)cc2)c1 (centres unmarked) [Compound 22],Off-targets (1 μM),[1]; mouse brain SHs,none
same,Off-targets (10 μM),"[1]; Table 2, mouse brain SHs",FAAH
NC(=O)c1ccc(-c2ccc(-c3cn(C(=O)N4CCCCC4c4ccccc4)nn3)cc2)cc1 (centres unmarked) [Compound 13],Off-targets (1 μM),[1]; mouse brain SHs,none
same,Off-targets (10 μM),"[1]; Table 2, mouse brain SHs","FAAH, LYPLA1, LYPLA2"
O=C(N1CCCCC1Cc1ccccc1)n1cc(-c2ccc(-c3cccc(CO)c3)cc2)nn1 (centres unmarked) [Compound 4],Off-targets (10 μM),[1]; [12],none
O=C(c1ccc(-c2ccc(-c3cn(C(=O)N4CCCCC4c4ccccc4)nn3)cc2)cc1)N1CCCCC1 (centres unmarked) [Compound 12],Off-targets (1 μM),[1]; mouse brain SHs,none
same,Off-targets (10 μM),"[1]; Table 2, mouse brain SHs","LYPLA1, LYPLA2"
